According to article PMC4577306 (Biochimica et biophysica acta, 2015):
No end group written: not given here.

Legend:
human RIIα = human RIIα (Homo sapiens, UniProt P13861); assay: SPR kinetics of RIIα on immobilized neurochondrin peptides; type: binding; conditions: for kon: read-out: ka (apparent association rate constant)
In short: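 Human RIIα purified by cAMP affinity chromatography. Test peptides dissolved in DMSO, amine-coupled to CM5 chips after 10 min NHS/EDC activation to about 1 RU, then blocked with 1 M ethanolamine-HCl pH 8.5, at 5 μL/min and 25 °C. Activated/deactivated reference flow cell. Running buffer 100 mM Tris, 150 mM NaCl, 0.005% Tween 20, pH 7.4, 25 °C. Surfaces regenerated with SDS, 4 M guanidinium-HCl and 1 M NaCl buffer.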

[1] = target: neurochondrin peptide II (human); assay: SPR
[2] = target: neurochondrin peptide I (human); assay: SPR

Sequence of human RIIα (P13861 whole entry): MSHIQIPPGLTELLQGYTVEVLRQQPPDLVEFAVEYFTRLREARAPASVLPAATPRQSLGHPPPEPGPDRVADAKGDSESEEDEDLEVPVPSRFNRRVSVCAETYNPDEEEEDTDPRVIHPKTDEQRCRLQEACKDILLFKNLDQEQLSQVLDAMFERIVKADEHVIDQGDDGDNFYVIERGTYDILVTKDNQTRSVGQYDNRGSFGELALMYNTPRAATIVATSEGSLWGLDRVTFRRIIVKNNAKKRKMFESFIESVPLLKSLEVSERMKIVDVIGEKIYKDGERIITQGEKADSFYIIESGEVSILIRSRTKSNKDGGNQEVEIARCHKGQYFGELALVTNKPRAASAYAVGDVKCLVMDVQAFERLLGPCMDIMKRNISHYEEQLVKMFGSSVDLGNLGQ

Substance | Kd (human RIIα) [nM] | kon (human RIIα) [M⁻¹ s⁻¹] | Kd [1] [nM] | Kd [2] [nM]
KLSSWQRNPALKLAARLAHA-NH2 [peptide II] | 9.6 ± 4.8 | 110000 ± 5e+09 |  | 
human RIIα subunit of cAMP-dependent protein kinase (PKA) (from UniProt P13861 1-404) (natural protein) |  |  | 9.6 | 9.3
YAGDIDAKTRRRIFDAVGFTF-NH2 [peptide I] | 9.3 ± 3.1 | 120000 ± 1e+09 |  | 
